# From ChEMBL document CHEMBL4033799, “Stable and Long-Lasting, Novel Bicyclic Peptide Plasma Kallikrein Inhibitors for the Treatment of Diabetic Macular Edema” (J Med Chem, 2018)
# Key:
# Rattus norvegicus [1] = assay: Toxicity in rat at 125 ug administered as systemic dose; details: in vivo
# [2] = Drug level in New Zealand white rabbit ipsialateral eye vitreous humor at 2 mg/ml, administered via ivt injection at early time point measured up to 100 hrs by LC-MS/MS analysis; type: ADME, tissue-based, Oryctolagus cuniculus; details: ipsilateral eye vitreous humor, topical or ocular, read-out: Drug uptake
# Method in brief: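 Male New Zealand White rabbits (10 weeks old, ~2 kg) received one 50 μL intravitreal injection per eye of peptide at 2 mg/mL in 50 mM sodium phosphate, pH 7.2. Animals were sacrificed at 15 min, 1, 4, 8, 24, 48 and 96 h (3 per time point). Whole vitreous was homogenized, clarified, 0.2 μm filtered and assayed by LC-MS/MS, with a lower limit of detection of 1 ng/mL in vitreous.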
# Mus musculus = assay: Antidiabetic activity in STZ-induced diabetic C57BL/6J mouse model assessed as reduction in retinal vascular permeability at 100 ug administered 4 times via ivt measured at 8 weeks post diabetes onset relative to control; type: functional
# Method in brief: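 Diabetes was induced with STZ in male C57BL/6J mice. Peptide was given as repeated intravitreal injections (4 × 100 μg). Retinal permeability was read as FITC-BSA extravasation 8 weeks after diabetes onset and compared with vehicle-treated diabetic mice. The anti-VEGFR2 antibody DC101 (6.2 μg/eye, single dose) served as positive control.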
# Rattus norvegicus [3] = assay: Antiinflammatory activity in Sprague-Dawley rat assessed as inhibition carrageenan-induced paw edema at 30 mg/kg, ip pretreated for 15 mins followed by carrageenan challenge measured at 1 hr post carrageenan challenge; type: functional
# Method in brief: (§1)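 Male Sprague-Dawley rats received peptide IP (30, 10 or 3 mg/kg), or indomethacin IP at 5 mg/kg, 15 min before subplantar carrageenan. Paw volume was followed over time against a vehicle group.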
# [4] = Aqueous solubility of the compound in buffer; type: physicochemical
# Rattus norvegicus [5] = assay: Antiinflammatory activity in Sprague-Dawley rat assessed as inhibition carrageenan-induced paw edema at 30 mg/kg, ip pretreated for 15 mins followed by carrageenan challenge measured at 2 hrs post carrageenan challenge; type: functional; method in brief: as §1
concentration at 100 h [2] [µM],solubility [4],Compound,Activity (Rattus norvegicus [1]),inhibition (INH) (Mus musculus) [%],inhibition in vivo at 30 mg/kg (Rattus norvegicus [3]) [%],inhibition in vivo at 30 mg/kg (Rattus norvegicus [5]) [%]
45,–,CC(=O)N[C@H]1CSCc2cc3cc(c2)CSC[C@H](NC(=O)[C@H](CCCCNC(=N)N)NC(=O)[C@H](Cc2ccc(O)cc2)NC(=O)[C@@H]2CCN2C(=O)[C@H](Cc2ccccc2)NC(=O)[C@H](CO)NC1=O)C(=O)N[C@@H](C)CN[C@@H](Cc1cnc[nH]1)C(=O)N[C@@H](CCC(N)=O)C(=O)N[C@@H](CC(=O)O)C(=O)N[C@@H](CC(C)C)C(=O)N[C@H](C(=O)O)CSC3,Non-Toxic,–,–,–
–,Soluble,CC(=O)N[C@H]1CSCc2cc3cc(c2)CSC[C@H](C(=O)N[C@@H](C)C(=O)N(C)CC(=O)N(C)CC(=O)N(C)CC(=O)N[C@H](CCCNC(=N)N)C(=O)N[C@H](CCCNC(=N)N)C(=O)O)NC(=O)[C@H](CC(C)C)NC(=O)[C@@H]2CCCN2C(=O)[C@H](C)NC(=O)[C@H](CC(=O)O)NC(=O)[C@H](Cc2c[nH]c4ccccc24)NC(=O)[C@@H]2CCCN2C(=O)[C@H](CSC3)NC(=O)[C@H](Cc2c[nH]c3ccccc23)NC(=O)[C@@H]2CCCN2C(=O)[C@H](CC(N)=O)NC(=O)[C@H](Cc2c[nH]c3ccccc23)NC(=O)[C@H]([C@@H](C)O)NC(=O)[C@H](CC(N)=O)NC1=O,–,36,71,59
